The values below come from ChEMBL document CHEMBL1158970, “Two new styryl lactones, 9-deoxygoniopypyrone and 7-epi-goniofufurone, from Goniothalamus giganteus” (J Nat Prod, 1991).

For one data set, the system named is HT-29. In words: Cytotoxicity against human HT-29 cells. The following applies: read-out: ED50 (the source's name). Type of data set: functional. Summed up:
(§1)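 Human tumor cell cytotoxicity run by the Purdue Cancer Center's cell culture laboratory using standard protocols, with adriamycin as the positive standard. A-549, MCF-7 and HT-29 were each tested under a separately cited protocol.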

A short description of data set [1]: Toxicity against brine shrimp. It counts as organism-based. The following applies: artemia, in vivo. In short, it runs like this: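 Brine shrimp lethality assay run in-house following a published method. The positive standard, adriamycin, was dissolved directly in sea water and tested immediately.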
The subject of the next data set is MCF7. In words: Cytotoxicity against human MCF7 cells. It counts as functional. The following applies: read-out: ED50 (the source's name). In short, it runs like this:
as §1

Another data set deals with A549. In words: Cytotoxicity against human A549 cells. It counts as functional. The conditions noted are these: read-out: ED50 (the source's name). In short, it runs like this:
as §1

SMILES strings stand for the structures. ≈ marks a conversion by molar mass, not a printed value.

`O=C1C[C@H]2C[C@@H](O1)[C@H](O)[C@H](c1ccccc1)O2`: the EC50 in the data set with HT-29 stood at 7.38 µg/mL (≈ 31.5 µM); with MCF7, 25.4 µg/mL (≈ 108 µM); in the data set with A549 it was 27.2 µg/mL (≈ 116 µM). Moreover, the LC50 in data set [1] is more than 500 µg/mL.
Taken in the same sequence, the figures for `O=C1C[C@@H]2O[C@@H]([C@H](O)c3ccccc3)[C@@H](O)[C@@H]2O1` (relative stereo) were more than 100 µg/mL, 49.1 µg/mL (≈ 196 µM), 85.5 µg/mL (≈ 342 µM) and 475 µg/mL (≈ 1900 µM).
In the case of `COc1cccc2c1C(=O)c1c(O)c3c(c(O)c1C2=O)C[C@@](O)(C(=O)CO)C[C@@H]3O[C@H]1C[C@H](N)[C@H](O)[C@H](C)O1` [DOXORUBICIN], the EC50 worked out at 0.00416 µg/mL (≈ 0.00765 µM) in the data set with HT-29, 0.0177 µg/mL (≈ 0.0326 µM) in the data set on MCF7 and 0.00684 µg/mL (≈ 0.0126 µM) in the data set on A549.
Take `O=C1C=CC[C@H]([C@H](O)[C@H](O)c2ccccc2)O1` [GONIODIOL]: the EC50 in the data set with HT-29 was determined as 2.45 µg/mL (≈ 10.5 µM); in the data set with MCF7 it was 8.27 µg/mL (≈ 35.3 µM); in the data set with A549, 0.122 µg/mL (≈ 0.521 µM). Besides, the LC50 in data set [1] is more than 500 µg/mL.
